High-throughput results: PubChem, several laboratories
A selection: hits, their analogues and other compounds. The true share with any hit is near 1.7%.
Vif inh – HIV Vif inhibition; HEK293T cells, Vif self-association by quenched fluorescence, imaging, 24 h; 0.35% of 340,000 active; inhibition, % at 7.49 µM; AID 602346; in the data active = inhibition above about 50%, passing the limit was not always enough; inconclusive = no clear call, values can overlap the other calls; inactive = below about 31%
SR-BI uptake up – enhances SR-BI lipid uptake from DiI-HDL | AID 504775 | 0.096% of 320,000 active | CHO ldlA[mSR-BI] cells, DiI-HDL uptake fluorescence, 3 h; 100 = double the neutral-control signal | activation, % at 12.5 µM;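 active = mean replicate activation of at least 60% and every replicate at or above 60%; inconclusive = mean or all-replicate condition met, but not both; inactive = mean below 60% and not all replicates reaching 60%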;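 note: 0% = median plate neutral-control signal and 100% = twice that signal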
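Test system: SR-BI-overexpressing, LDLR-lacking CHO cells. Measured by: DiI fluorescence, bottom read. Medium: Ham's F12 with 0.5% BSA, HEPES 25 mM, pH 7.4. Timing: 3 h uptake period with compound, 37 °C.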
SR-BI DiI inh – inhibitors of mouse SR-BI mediated HDL lipid uptake; ldlA[mSR-BI] CHO cells, DiI-HDL uptake fluorescence, 3 h; Q61009; 0.96% of 320,000 active; inhibition, % at 12.5 µM;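 active = mean replicate inhibition of at least 70% and a set share of replicates each scoring 70 or more; inconclusive = meets just one of the two criteria; inactive = fails both criteria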;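 note: 0% = median of neutral control wells and 100% = median of positive control wells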
CaV13 FRET inh – Primary screen for inhibitors of IQ motif and Ca2+-dependent inactivation inhibitor domain binding in CACNA1D, Förster resonance energy transfer in living cells, …. 0.098% of 340,000 active. inhibition, % at 12.3 µM. HEK cells, CFP/YFP FRET ICDI-IQ, plate reader, 10 min; percent FRET-ratio fall versus neutral wells;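 active = mean replicate inhibition of at least 30% and at least 1% of replicates passing that level; inconclusive = only one of the two criteria is met; inactive = neither criterion is met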;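 note: 0% = median of the neutral control wells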
NTR1 agonist – agonists of human neurotensin receptor NTR1; 0.17% of 330,000 active; AID 493036; activation, % at 20 µM; NTR1-U2OS beta-arrestin-GFP spot imaging, agonist mode;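 active = activation at or above 40% of the spot to cytoplasm intensity ratio, with at least 20 cells analyzed; inconclusive = wells under 20 cells, flagged as cytotoxic or low count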;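 note: 0% = DMSO without peptide and 100% = 100 nM NTR1 peptide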
Target sequence (P30989 whole entry, looked up): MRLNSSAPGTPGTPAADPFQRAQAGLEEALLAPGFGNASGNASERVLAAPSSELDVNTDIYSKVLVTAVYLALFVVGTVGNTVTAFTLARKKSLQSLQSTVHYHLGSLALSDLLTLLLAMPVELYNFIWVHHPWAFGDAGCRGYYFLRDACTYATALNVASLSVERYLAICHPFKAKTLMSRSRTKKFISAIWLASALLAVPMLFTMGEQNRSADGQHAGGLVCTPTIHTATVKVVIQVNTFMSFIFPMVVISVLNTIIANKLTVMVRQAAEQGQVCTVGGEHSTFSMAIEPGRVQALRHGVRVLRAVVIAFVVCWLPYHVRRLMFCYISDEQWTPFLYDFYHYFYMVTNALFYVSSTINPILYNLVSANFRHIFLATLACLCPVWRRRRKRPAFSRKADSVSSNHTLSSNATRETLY
V-ATPase pHluor – regulators of yeast V-ATPase proton transport | S. cerevisiae, pHLuorin cytosolic pH fluorescence | 0.37% of 350,000 active | AID 504577 | response, % at 10 µM; in the data active = response mostly above about 7.3%, no sharp cut-off; inactive = mostly below about 5.4%; note: actives read high
* = called active by the depositor; ? = inconclusive; . = no result given.

SMILES | Vif inh | SR-BI uptake up | SR-BI DiI inh | CaV13 FRET inh | NTR1 agonist | V-ATPase pHluor
COc1cc(C(=O)Nc2ccc(Cl)c([N+](=O)[O-])c2)cc(OC)c1OC | -3 | -80 | 80* | -1 | 5 | 6
COC(=O)[C@]12C[C@H](CC(=O)NCCCCc3ccccc3)C(=O)N(Cc3ccccc3)C1=C[C@H](C(C)C)O[C@@H]2C1CC1 | . | . | . | -8 | . | .
Cc1c(N=C2C(=O)Nc3ccccc32)c(=O)n(-c2ccccc2)n1C | . | . | . | -5 | 2 | 9.3*
CCOC(=O)Nc1cc(C(=O)OCC)c(C)nc1C | 5 | 10 | -10 | . | 1 | -1
COc1ccc(-c2cc(C(=O)Oc3ccc([N+](=O)[O-])cc3)c3ccccc3n2)cc1 | 7 | -6 | 6 | -3 | 0 | -1
CC(=O)N1CCN(C(=O)c2cc3c(s2)CCCC3)CC1 | -2 | 8 | -8 | -5 | . | 18*
O=C(N/N=C/c1ccco1)c1cccc(N2CCCC2=O)c1 | 3 | -6 | 6 | -5 | 2 | 2
Cc1ccc(OCC(=O)N2CCc3ccccc3C2)cc1 | 12 | 18 | -18 | 0 | 4 | 5
COc1cc2sc3cc(NCc4ccc(C)o4)ccc3c(=O)c2cc1OC | . | -80 | 80* | -6 | 2 | 2
Cc1cc(C)c(C)c(S(=O)(=O)N2CCC(C(=O)NNC(=O)c3ccccc3O)CC2)c1C | 10 | -119 | 119* | -6 | 0 | 4
O=C(Nc1cnn(Cc2ccccc2)c1)c1cc2nc(-c3ccco3)cc(C(F)(F)F)n2n1 | -12 | -71 | 71* | . | 2 | 4
CCOCCCNC(=O)/C(C#N)=C/c1ccc(C)o1 | 18 | 20 | -20 | -5 | 3 | 2
CCNC(=O)c1cccc(NC(=O)c2cc(C3CC3)nc3c2cnn3C(C)C)c1 | -14 | -75 | 75* | -7 | 0 | -4
CC(C)CC(NC(N)=O)C(=O)NCCc1ccc(Cl)cc1 (stereo not given) | -5 | -13 | 13 | -7 | 2 | -1
COc1cc(C2C(C#N)=C(N)N(c3cccnc3)C3=C2C(=O)CCC3)ccc1O (stereo not given) | 30 | 4 | -4 | -7 | -1 | 4
O=C(Nc1ccccn1)c1cc(-c2cccnc2)nc2ccc(Br)cc12 | -1 | -19 | 19 | -2 | 4 | 5
COc1ccc(C=NNc2ccc([N+](=O)[O-])cn2)cc1 | -1 | -16 | 16 | -10 | . | -14
CNc1nc(-c2ccc3c(c2)CCN3C(=O)CC(C)(C)C)c(C)s1 | 1 | -73 | 73* | -19 | 0 | 5
CCn1c(SCc2ccc(C(=O)Nc3nccs3)cc2)nnc1-c1ccc(N)cc1 | 54* | -19 | 19 | -5 | 0 | 2
Cc1cnc(NC(=O)CN2CCN(c3ccccn3)CC2)s1 | 114* | 9 | -9 | -3 | 0 | 0
CCOc1ccc(-c2c(C(=O)N/N=C/c3c[nH]c4ccccc34)nnn2-c2nonc2N)cc1 | -3 | -88 | 88* | -3 | 6 | -1
Cc1cc(C)cc(-n2c(C)cc(/C=N\NC(=O)COc3cccc4cccnc34)c2C)c1 | -14 | -76 | 76* | -4 | 7 | -1
COc1ccc(OC)c(C2=NOC(C(=O)N3CCN(c4ccccc4)CC3)C2)c1 (stereo not given) | 2 | -71 | 71* | -3 | 1 | -1
CC(C)OP(=O)(OC(C)C)C1(NS(=O)(=O)c2ccc(Cl)cc2)C=C(Cl)C(=O)C(Cl)=C1 | -8 | -10 | 10 | -7 | 1 | -3
CCC(Cc1ccccc1)NC(=O)CCn1cccc1 (stereo not given) | -6 | 15 | -15 | -5 | -3 | 1
COc1cccc(/C=N/NC(=O)c2nc(-c3ccccc3)cc(-c3ccccc3)n2)c1 | -1 | -81 | 81* | -3 | 4 | -1
Cc1ccc(N(C)C(=O)c2ccc(CNc3c(N4CCC(C)CC4)c(=O)c3=O)cc2)cc1 | 10 | . | . | -3 | -1 | -2
